Laboratory results as given in the M2OR odorant receptor database.

How the values were obtained:
Conditions in all cases: stereoisomer not certain
UniProt L7MU75 = target: T1, UniProt L7MU75
T1 sequence (whole entry): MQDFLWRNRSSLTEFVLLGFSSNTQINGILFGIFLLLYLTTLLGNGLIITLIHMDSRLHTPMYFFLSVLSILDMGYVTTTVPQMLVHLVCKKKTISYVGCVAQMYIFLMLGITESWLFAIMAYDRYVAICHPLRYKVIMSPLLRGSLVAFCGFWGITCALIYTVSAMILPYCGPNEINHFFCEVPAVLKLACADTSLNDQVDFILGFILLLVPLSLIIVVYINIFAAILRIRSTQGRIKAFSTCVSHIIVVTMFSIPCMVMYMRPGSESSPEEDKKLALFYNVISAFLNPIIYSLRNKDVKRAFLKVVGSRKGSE
Summary of the method: (§1)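 Assay methods differ from source to source, frequently being transient luciferase assays in mammalian cell lines. For each receptor–molecule pair, the label responsive (active) applies when the original authors judged the measured signal statistically different from baseline, and non-responsive (inactive) applies otherwise.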

UniProt L7N210 = target: T2, UniProt L7N210
T2 sequence (whole entry): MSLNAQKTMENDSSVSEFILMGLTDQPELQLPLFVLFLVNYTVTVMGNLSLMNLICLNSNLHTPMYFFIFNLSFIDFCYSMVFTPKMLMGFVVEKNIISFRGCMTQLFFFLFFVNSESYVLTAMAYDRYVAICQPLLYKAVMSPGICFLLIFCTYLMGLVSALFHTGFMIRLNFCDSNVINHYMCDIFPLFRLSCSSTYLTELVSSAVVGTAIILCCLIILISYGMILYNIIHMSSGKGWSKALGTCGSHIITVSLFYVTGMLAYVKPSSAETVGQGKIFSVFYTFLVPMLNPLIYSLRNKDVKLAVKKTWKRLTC
Summary of the method: as §1

UniProt Q3KPB0 = target: T3, UniProt Q3KPB0
T3 sequence (whole entry): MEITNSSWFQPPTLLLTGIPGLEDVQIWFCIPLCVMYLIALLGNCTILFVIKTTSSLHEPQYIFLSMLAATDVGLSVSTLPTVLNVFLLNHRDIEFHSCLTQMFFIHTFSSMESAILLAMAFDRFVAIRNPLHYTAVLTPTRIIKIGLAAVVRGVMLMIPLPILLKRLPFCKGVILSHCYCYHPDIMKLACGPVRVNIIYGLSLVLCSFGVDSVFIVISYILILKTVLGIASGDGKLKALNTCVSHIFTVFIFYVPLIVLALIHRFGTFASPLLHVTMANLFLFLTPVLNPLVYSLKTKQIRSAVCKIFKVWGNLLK
Summary of the method: as §1

UniProt Q3U0P3 = target: T4, UniProt Q3U0P3
T4 sequence (whole entry): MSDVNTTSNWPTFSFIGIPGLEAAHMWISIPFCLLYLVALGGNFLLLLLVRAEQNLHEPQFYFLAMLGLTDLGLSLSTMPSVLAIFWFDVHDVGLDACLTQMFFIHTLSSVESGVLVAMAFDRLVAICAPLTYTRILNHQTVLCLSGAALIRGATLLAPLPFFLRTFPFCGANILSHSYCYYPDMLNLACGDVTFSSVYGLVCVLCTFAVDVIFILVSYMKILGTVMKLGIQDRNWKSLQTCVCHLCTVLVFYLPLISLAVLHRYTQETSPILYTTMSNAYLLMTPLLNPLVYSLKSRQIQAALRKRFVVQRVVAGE
Summary of the method: as §1

UniProt Q7TQU8 = target: T5, UniProt Q7TQU8
T5 sequence (whole entry): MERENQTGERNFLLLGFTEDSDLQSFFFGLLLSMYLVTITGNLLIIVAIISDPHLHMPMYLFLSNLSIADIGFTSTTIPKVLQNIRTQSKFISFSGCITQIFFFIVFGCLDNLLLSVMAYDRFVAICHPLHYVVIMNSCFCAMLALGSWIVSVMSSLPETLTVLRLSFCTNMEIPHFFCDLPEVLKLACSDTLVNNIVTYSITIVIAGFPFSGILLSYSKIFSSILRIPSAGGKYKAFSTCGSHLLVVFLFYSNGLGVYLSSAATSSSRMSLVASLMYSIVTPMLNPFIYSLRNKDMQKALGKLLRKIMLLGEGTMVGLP
Summary of the method: as §1

Measured: odorant receptor agonist call

Cc1ccc(C(C)C)cc1
inactive: all assays above

CCC=CCCCCC=O
inactive: all assays above

CC(CC=O)CCCC(C)(C)O (stereo not given)
inactive: all assays above

O=C([O-])CCCCCCC(=O)[O-].[H+].[H+]
inactive: all assays above

Cc1ccc2c(c1)OCC(=O)CO2
inactive: all assays above

CCCCCCCOC(=O)C(C)C
inactive: all assays above

Cc1ccccc1OC(=O)C(C)C
inactive: all assays above

CC(=O)OCc1ccc2c(c1)OCO2
active: UniProt L7N210
inactive: all other assays above

O=C(O)CCCCCCCCC(=O)O
inactive: all assays above

CCCCCCCCCCCO
inactive: all assays above

CC=Cc1ccc(OC)cc1
inactive: all assays above

COc1ccccc1
inactive: all assays above

CCCCCC=CCCC=O
inactive: all assays above

CCCCC=O
inactive: all assays above

CC(=O)C1(C)CC2=C(CCCC2(C)C)CC1C (stereo not given)
inactive: all assays above

CCCCCCCCC=CC=O
inactive: all assays above

Cc1ccc(C(C)C)c(O)c1
inactive: all assays above

C=CC(C)=CCC=C(C)CCC=C(C)C
inactive: all assays above

CCCC(C)C(=O)OCC (stereo not given)
inactive: all assays above

CCC(C)O (stereo not given)
inactive: all assays above

CSSCc1ccco1
inactive: all assays above

OCCCCCCCCCO
inactive: all assays above

CCCCCCC(C)O (stereo not given)
active: UniProt L7N210
inactive: all other assays above

CCSCC
inactive: all assays above

CSSSC
inactive: all assays above
